Reference: ChEMBL document CHEMBL3994644, “Discovery of AAT-008, a novel, potent, and selective prostaglandin EP4 receptor antagonist” (Bioorg Med Chem Lett, 2017)

Experiments:
[1] = target: Prostaglandin E2 receptor EP4 subtype (Mus musculus, UniProt P32240); test: Antagonist activity at mouse recombinant EP4 receptor assessed as inhibition of PGE2-induced cAMP level by cell based assay; format: functional; conditions: read-out: pA2 (converted)
How it was run: (§1)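 Functional antagonism was measured as inhibition of PGE2-induced cAMP in cells transfected with rodent EP4 (mouse or rat). The value is expressed as pA2.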

[2] = target: T1, Prostaglandin E2 receptor EP4 subtype (Rattus norvegicus, UniProt P43114); test: Antagonist activity at rat recombinant EP4 receptor assessed as inhibition of PGE2-induced cAMP level by cell based assay; format: functional; conditions: read-out: pA2 (converted); how it was run: as §1
[3] = target: T1, Prostaglandin E2 receptor EP4 subtype; test: Antagonist activity at rat recombinant EP4 receptor
[4] = target: T2, Prostaglandin E2 receptor EP4 subtype (Homo sapiens, UniProt P35408); test: Antagonist activity at human EP4 receptor expressed in HEK293 cells assessed as inhibition of PGE2-induced cAMP level by HTS assay; format: functional, cell-based
[5] = target: T2, Prostaglandin E2 receptor EP4 subtype; test: Displacement of [3H]PGE from human EP4 receptor expressed in HEK293 cell membranes
How it was run: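 Membrane binding assay using [3H]PGE2 with membranes from HEK-293 cells expressing human EP4. The value is expressed as Ki.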

[6] = target: T3, Prostaglandin E2 receptor EP3 subtype (Homo sapiens, UniProt P43115); test: Antagonist activity at human EP3 receptor
T3 sequence (P43115 whole entry): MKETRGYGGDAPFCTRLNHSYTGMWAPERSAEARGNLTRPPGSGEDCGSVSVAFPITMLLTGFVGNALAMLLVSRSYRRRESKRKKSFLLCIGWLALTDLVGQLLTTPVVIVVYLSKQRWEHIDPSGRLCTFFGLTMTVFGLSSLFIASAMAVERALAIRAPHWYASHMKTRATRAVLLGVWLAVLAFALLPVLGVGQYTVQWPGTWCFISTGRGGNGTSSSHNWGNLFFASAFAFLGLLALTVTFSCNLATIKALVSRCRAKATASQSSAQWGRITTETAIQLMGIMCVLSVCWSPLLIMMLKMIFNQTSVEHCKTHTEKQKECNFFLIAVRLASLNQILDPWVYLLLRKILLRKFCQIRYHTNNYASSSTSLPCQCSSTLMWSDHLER

[7] = Antagonist activity at human DP receptor
[8] = target: Prostaglandin F2-alpha receptor (Homo sapiens, UniProt P43088); test: Antagonist activity at human FP receptor
[9] = Tmax in cynomolgus monkey at 1 mg/kg, po; format: ADME, organism-based, Macaca fascicularis; conditions: in vivo
How it was run: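 Oral administration of the compound; Tmax is from plasma concentration–time profiles. Values are mean SD of N = 4 animals per species.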

[10] = AUC (0 to infinity) in Sprague-Dawley rat at 1 mg/kg, iv; format: ADME, organism-based; set-up: dose 1 mg/kg, route intravenous, time infinity; conditions: in vivo
How it was run: (§2)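 Single 1 mg/kg dose given IV or PO to rats, dogs and monkeys. Plasma pharmacokinetic parameters were derived and reported as mean SD, N = 4.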

[11] = AUC (0 to infinity) in Beagle dog at 1 mg/kg, po; format: ADME, organism-based, Canis lupus familiaris; set-up: dose 1 mg/kg, time infinity, route oral; conditions: in vivo; how it was run: as §2
[12] = Total clearance in Beagle dog at 1 mg/kg, iv; format: ADME, organism-based, Canis lupus familiaris; conditions: in vivo
How it was run: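 A single intravenous injection at 1 mg/kg was given. Plasma concentration–time data gave total clearance (CL_total, mL/min/kg) and steady-state volume of distribution (Vd_ss, L/kg). Values are mean SD of N = 4 animals per species.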

[13] = Oral bioavailability in Sprague-Dawley rat at 1 mg/kg; format: ADME, organism-based; conditions: in vivo; how it was run: as §2
[14] = Elimination half life in cynomolgus monkey at 1 mg/kg, po; format: ADME, organism-based, Macaca fascicularis; conditions: in vivo, read-out: beta t1/2 (converted); how it was run: as §2
Rattus norvegicus = test: Analgesic activity in po dosed rat model of chronic inflammatory pain assessed as inhibition of CFA-induced weight bearing deficit; format: functional
How it was run: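 Chronic inflammatory pain was modelled in rats with CFA and read out as weight bearing deficit after oral dosing. The value is the minimum effective dose (MED, mg/kg PO).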

CYP2D6 = CYP2D6 (Homo sapiens, UniProt P10635); test: Inhibition of CYP2D6 (unknown origin) at 1 uM relative to control; format: ADME
How it was run: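 CYP1A, CYP2C9, CYP2C19, CYP2D6 and CYP3A activities were each tested with 1 µM test article. Results are given as percent inhibition of enzyme activity.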

T2 sequence (P35408 whole entry): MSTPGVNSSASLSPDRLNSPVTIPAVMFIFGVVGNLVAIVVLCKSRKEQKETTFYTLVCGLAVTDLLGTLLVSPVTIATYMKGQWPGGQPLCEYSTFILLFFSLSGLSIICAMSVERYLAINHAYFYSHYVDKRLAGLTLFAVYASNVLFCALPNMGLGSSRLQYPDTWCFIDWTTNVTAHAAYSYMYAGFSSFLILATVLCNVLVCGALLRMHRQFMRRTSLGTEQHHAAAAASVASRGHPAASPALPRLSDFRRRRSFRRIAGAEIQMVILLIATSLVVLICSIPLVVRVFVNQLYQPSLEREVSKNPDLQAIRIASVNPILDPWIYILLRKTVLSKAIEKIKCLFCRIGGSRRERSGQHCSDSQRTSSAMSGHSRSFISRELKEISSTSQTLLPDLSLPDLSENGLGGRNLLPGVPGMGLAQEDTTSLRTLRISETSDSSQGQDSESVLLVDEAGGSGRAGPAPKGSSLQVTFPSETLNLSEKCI
T1 sequence (P43114 whole entry): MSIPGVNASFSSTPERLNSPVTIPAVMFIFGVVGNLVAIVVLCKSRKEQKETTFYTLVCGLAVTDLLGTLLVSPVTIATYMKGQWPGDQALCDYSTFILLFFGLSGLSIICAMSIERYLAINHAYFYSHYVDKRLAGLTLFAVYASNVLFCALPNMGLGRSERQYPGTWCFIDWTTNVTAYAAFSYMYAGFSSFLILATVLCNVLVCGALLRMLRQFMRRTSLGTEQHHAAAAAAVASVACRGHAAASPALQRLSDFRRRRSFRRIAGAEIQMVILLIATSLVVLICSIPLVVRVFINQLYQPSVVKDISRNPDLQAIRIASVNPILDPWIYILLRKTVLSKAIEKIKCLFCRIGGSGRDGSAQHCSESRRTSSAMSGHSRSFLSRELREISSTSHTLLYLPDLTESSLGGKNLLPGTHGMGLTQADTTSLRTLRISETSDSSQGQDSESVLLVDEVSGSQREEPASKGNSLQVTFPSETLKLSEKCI
Sequence of Prostaglandin E2 receptor EP4 subtype (Mus musculus, UniProt P32240) (P32240 whole entry): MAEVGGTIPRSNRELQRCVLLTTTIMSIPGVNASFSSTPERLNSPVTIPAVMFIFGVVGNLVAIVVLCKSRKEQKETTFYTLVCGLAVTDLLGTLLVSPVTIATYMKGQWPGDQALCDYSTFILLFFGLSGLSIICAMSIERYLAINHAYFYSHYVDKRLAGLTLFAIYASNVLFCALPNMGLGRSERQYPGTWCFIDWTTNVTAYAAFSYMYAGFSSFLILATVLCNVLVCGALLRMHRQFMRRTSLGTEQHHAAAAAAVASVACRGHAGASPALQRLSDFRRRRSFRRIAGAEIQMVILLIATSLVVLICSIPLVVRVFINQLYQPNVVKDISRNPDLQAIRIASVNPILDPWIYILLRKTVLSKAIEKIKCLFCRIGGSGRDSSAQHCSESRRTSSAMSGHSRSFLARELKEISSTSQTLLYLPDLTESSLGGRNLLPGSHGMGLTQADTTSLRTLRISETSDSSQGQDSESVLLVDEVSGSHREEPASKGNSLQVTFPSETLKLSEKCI
Sequence of Prostaglandin F2-alpha receptor (P43088 whole entry): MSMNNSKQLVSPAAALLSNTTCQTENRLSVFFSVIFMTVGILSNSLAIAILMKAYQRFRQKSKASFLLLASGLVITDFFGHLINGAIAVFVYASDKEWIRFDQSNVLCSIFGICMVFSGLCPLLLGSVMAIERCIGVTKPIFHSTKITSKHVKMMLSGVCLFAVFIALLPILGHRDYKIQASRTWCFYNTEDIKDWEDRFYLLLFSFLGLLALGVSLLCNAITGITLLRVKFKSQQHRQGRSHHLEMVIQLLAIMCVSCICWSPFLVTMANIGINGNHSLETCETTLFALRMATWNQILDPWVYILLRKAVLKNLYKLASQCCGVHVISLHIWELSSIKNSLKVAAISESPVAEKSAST
Sequence of CYP2D6 (P10635 whole entry): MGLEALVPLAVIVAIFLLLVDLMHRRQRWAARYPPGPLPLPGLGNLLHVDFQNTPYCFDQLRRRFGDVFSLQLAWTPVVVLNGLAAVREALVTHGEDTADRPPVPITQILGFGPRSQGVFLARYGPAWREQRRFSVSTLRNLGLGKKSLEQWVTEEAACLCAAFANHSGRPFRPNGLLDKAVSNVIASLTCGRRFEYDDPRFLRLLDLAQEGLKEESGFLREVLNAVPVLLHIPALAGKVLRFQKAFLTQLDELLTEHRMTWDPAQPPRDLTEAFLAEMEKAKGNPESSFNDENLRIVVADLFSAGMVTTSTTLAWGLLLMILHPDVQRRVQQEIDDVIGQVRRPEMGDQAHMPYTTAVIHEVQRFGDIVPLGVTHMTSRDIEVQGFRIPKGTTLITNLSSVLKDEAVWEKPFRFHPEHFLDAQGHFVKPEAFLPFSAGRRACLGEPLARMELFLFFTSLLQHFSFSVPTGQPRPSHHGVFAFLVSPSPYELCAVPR

**Q.** What does the source list for `C[C@H](NC(=O)c1cc(Cl)cnc1Oc1cccc(F)c1)c1ccc(C(=O)O)cc1`?
**A.** Kb [1]: 1 nM; Kb [2]: 4.57 nM; Ki [3]: 6.1 nM; A2 [4]: 1.1 nM; IC50 [4]: 16.3 nM; Kb ([4]; read-out: pA2 (converted)): 1.07 nM; IC50 [5]: 2.4 nM; Ki [5]: 0.97 nM; IC50 [6]: > 20000 nM; Ki [6]: > 6000 nM; Ki [7]: > 6000 nM; Ki [8]: > 6000 nM; Tmax [9]: 8 h; AUC(0-inf) [10]: 9620 ng·h/mL; AUC(0-inf) [11]: 6080 ng·h/mL; clearance [12]: 2.3 mL/min/kg; bioavailability [13]: 73.6%; half-life [14]: 21.9 h; inhibition (Rattus norvegicus): Dose-dependent effect; minimal effective dose (Rattus norvegicus; read-out: MED): 1 mg/kg; inhibition at 1 µM (CYP2D6): < 5%
